Experimental data from ChEMBL document CHEMBL1143990, “Design, synthesis and evaluation of antiinflammatory, analgesic and ulcerogenicity studies of novel S-substituted phenacyl-1,3,4-oxadiazole-2-thiol and Schiff bases of diclofenac acid as nonulcerogenic derivatives” (Bioorg Med Chem, 2008).

Assays:
[1] = test system: Rattus norvegicus; assay: Antiinflammatory activity against carrageenan-induced paw edema in orally dosed Wistar rat after 3 hrs relative to control; assay type: functional
In short: (§1)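 Wistar rats of either sex, 100–120 g, fasted 24 h with water available. Compounds were suspended in 1% aqueous CMC and given orally 1 h before 0.1 mL of freshly prepared 1.0% w/v carrageenan was injected subplantar into the right hind paw. Paw volume was measured before and after carrageenan. Change in paw volume is mean ± SD versus vehicle control, by one-way ANOVA with Dunnett's test.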

[2] = test system: Rattus norvegicus; assay: Antiinflammatory activity against carrageenan-induced paw edema in orally dosed Wistar rat after 1 hr relative to control; assay type: functional; in short: as §1
[3] = test system: Rattus norvegicus; assay: Antiinflammatory activity against carrageenan-induced paw edema in orally dosed Wistar rat after 2 hrs relative to control; assay type: functional; in short: as §1
[4] = test system: Mus musculus; assay: Analgesic activity against acetic acid-induced writhing in Swiss Albino mouse at 10 mg/kg, po after 25 mins relative to control; assay type: functional
In short: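 Mice given compounds orally at 10 mg/kg, suspended in 1% aqueous sodium carboxymethyl cellulose. Vehicle-only controls were run. Acetic acid was used to induce writhing. Writhes were counted over 25 min after treatment and reported as mean ± SEM. Percent inhibition was calculated versus the vehicle control.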

[5] = test system: Rattus norvegicus; assay: Gastric-ulcerogenic effect in Wistar rat at 10 mg/kg, po; assay type: ADME, organism-based; set-up: dose 10 mg/kg, route oral; settings: in vivo
In short: (§2)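 Wistar rats of either sex (100–120 g), kept at 25 °C and 50% relative humidity on a 12 h light/dark cycle, fasted 24 h with water ad libitum. Compounds were suspended in 1% aqueous CMC and given orally; controls received vehicle. Ulceration was induced in a stress model with added cold stress. Gastric mucosa was scored, with severity index = treated mean score minus control mean. Ratio of ulcerated animals recorded. Mean ± SEM; one-way ANOVA with Dunnett's test. Tissue examined after H&E staining.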

[6] = test system: Rattus norvegicus; assay: Gastric-ulcerogenic effect in Wistar rat at 30 mg/kg, po; assay type: ADME, organism-based; set-up: dose 30 mg/kg, route oral; settings: in vivo; in short: as §2
[7] = test system: Rattus norvegicus; assay: Induction of gastric ulcer in orally dosed Wistar rat assessed as stomach mucosal damage; assay type: organism-based; settings: in vivo, po; in short: as §2
[8] = test system: Rattus norvegicus; assay: Gastric-ulcerogenic effect in Wistar rat at 50 mg/kg, po; assay type: ADME, organism-based; set-up: dose 50 mg/kg, route oral; settings: in vivo; in short: as §2

Row | Structure (SMILES) | Inhibition [1] | Inhibition [2] | Inhibition [3] | inhibition in vivo at 10 mg/kg [4] | Activity [5] | Activity [6] | Activity [7] | Activity [8] | UI [5] | UI [6]
1 | O=C(CSc1nnc(Cc2ccccc2Nc2c(Cl)cccc2Cl)o1)c1ccc(O)cc1 | 71.99% | 31.55% | 48.91% | 68.2% | – | – | – | – | – | –
2 | O=C(Cc1ccccc1Nc1c(Cl)cccc1Cl)N/N=C/c1ccc(O)cc1 | 70.94% | 16.28% | 38.14% | – | – | – | – | – | – | –
3 | O=C(CSc1nnc(Cc2ccccc2Nc2c(Cl)cccc2Cl)o1)c1ccc(Cl)c(Cl)c1 | 60.39% | 30.46% | 52.26% | – | – | – | – | – | – | –
4 | O=C(CSc1nnc(Cc2ccccc2Nc2c(Cl)cccc2Cl)o1)c1ccc(Br)cc1 | 71.05% | 26.02% | 45.16% | 55% | – | – | – | – | – | –
5 | O=C(Cc1ccccc1Nc1c(Cl)cccc1Cl)N/N=C/C=C/c1ccccc1 | 72.76% | 32.28% | 48.81% | 45.3% | – | – | – | – | – | –
6 | O=C(Cc1ccccc1Nc1c(Cl)cccc1Cl)N/N=C/c1ccccc1O | 72.88% | 31.38% | 46.96% | 60.5% | Non-toxic | Non-toxic | Non-toxic | Non-toxic | – | –
7 | O=C(Cc1ccccc1Nc1c(Cl)cccc1Cl)N/N=C/c1ccc(Br)cc1 | 80.07% | 30.53% | 51.72% | 68.7% | Non-toxic | Non-toxic | Non-toxic | Non-toxic | – | –
8 | O=C(CSc1nnc(Cc2ccccc2Nc2c(Cl)cccc2Cl)o1)c1ccc([N+](=O)[O-])cc1 | 67.19% | 20.99% | 45.64% | – | – | – | – | – | – | –
9 | O=C(CSc1nnc(Cc2ccccc2Nc2c(Cl)cccc2Cl)o1)c1cccc([N+](=O)[O-])c1 | 60.39% | 28.34% | 49.47% | – | – | – | – | – | – | –
10 | COc1ccc(C(=O)CSc2nnc(Cc3ccccc3Nc3c(Cl)cccc3Cl)o2)cc1OC | 72.63% | 23.43% | 48.63% | 51.4% | Non-toxic | Non-toxic | Non-toxic | Non-toxic | – | –
11 | O=C(Cc1ccccc1Nc1c(Cl)cccc1Cl)N/N=C/c1ccc(F)cc1 | 60.34% | 16.64% | 41.35% | – | – | – | – | – | – | –
12 | Cc1ccc(/C=N/NC(=O)Cc2ccccc2Nc2c(Cl)cccc2Cl)cc1 | 68.62% | 20.99% | 43.09% | – | – | – | – | – | – | –
13 | COc1ccc(/C=N/NC(=O)Cc2ccccc2Nc2c(Cl)cccc2Cl)cc1 | 73.36% | 27.21% | 51.88% | 53.9% | Non-toxic | Non-toxic | Non-toxic | Non-toxic | – | –
14 | O=C(CSc1nnc(Cc2ccccc2Nc2c(Cl)cccc2Cl)o1)c1cccc(O)c1 | 69.89% | 17.94% | 44.53% | – | – | – | – | – | – | –
15 | O=C(Cc1ccccc1Nc1c(Cl)cccc1Cl)N/N=C/c1ccccc1Cl | 60.99% | 13.54% | 40.2% | – | – | – | – | – | – | –
16 | O=C([O-])Cc1ccccc1Nc1c(Cl)cccc1Cl.[Na+] [DICLOFENAC SODIUM] | 71.3% | 28.69% | 48.99% | 64.7% | – | – | – | – | 1.8 | 2.1
17 | CN(C)c1ccc(/C=N/NC(=O)Cc2ccccc2Nc2c(Cl)cccc2Cl)cc1 | 69.39% | 28.2% | 48.75% | – | – | – | – | – | – | –
18 | COc1cccc(C(=O)CSc2nnc(Cc3ccccc3Nc3c(Cl)cccc3Cl)o2)c1 | 74.23% | 23.8% | 52.09% | 66.9% | Non-toxic | Non-toxic | Non-toxic | Non-toxic | – | –
19 | O=C(Cc1ccccc1Nc1c(Cl)cccc1Cl)N/N=C/c1cccc([N+](=O)[O-])c1 | 69.79% | 20.87% | 47.02% | – | – | – | – | – | – | –
20 | COc1cc(/C=N/NC(=O)Cc2ccccc2Nc2c(Cl)cccc2Cl)cc(OC)c1OC | 71.93% | 29.11% | 50.97% | – | – | – | – | – | – | –
